Measured values reported in article PMC10203381 (Plant Communications, 2022).

Legend:
SlDXS1-GFP = type: in vivo, Nicotiana benthamiana; details: 3 dpi; for number of fluorescent spots (SlDXS1-GFP aggregates) per chloroplast: FSM 200 μM or NF 40 μM, compared with untreated controls
Method in brief: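 Agrobacterium GV3101 carrying SlDXS1-GFP was resuspended to OD600 0.8 in 10 mM MgCl2, 10 mM MES, 150 μM acetosyringone, pH 5.6. It was held 1.5 h at 28°C, then mixed 9:1 with an HcPro silencing-suppressor strain. FSM 200 μM, NF 40 μM or water was added before infiltrating leaves of 4-week-old plants. At 3 dpi, confocal imaging used 488 nm excitation and BP515-525 emission alongside chlorophyll fluorescence. Chloroplast and GFP-dot areas were measured from ≥7 images of different leaves, shown as mean and SD.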

N. benthamiana leaves = assay: Leaf bleaching after infiltration with inhibitors; type: in vivo, Nicotiana benthamiana; details: FSM 200 μM or NF 40 μM in the agroinfiltration mixture; observed at 5 dpi
Method in brief: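 Leaves of 4-week-old plants were agroinfiltrated with an SlDXS1 construct plus an HcPro silencing suppressor (9:1). FSM 200 μM, NF 40 μM or water was included in the infiltration mixture. Bleaching was scored visually at 5 dpi.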

SlDXS1 [1] = type: in vivo, Nicotiana benthamiana; details: FSM 200 μM or NF 40 μM; 5 dpi; compared with mock-treated controls
Method in brief: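 Agrobacterium GV3101 carrying untagged SlDXS1 at OD600 0.8 in MES/MgCl2/acetosyringone buffer, pH 5.6, was mixed 9:1 with an HcPro strain. FSM 200 μM, NF 40 μM or water was added before infiltrating 4-week-old leaves. At 5 dpi, about 300 mg of frozen tissue was extracted in TKMES with protease inhibitors and Triton, then cleared at 2800 g, 4°C. Samples in non-denaturing loading buffer were run on 7% SDS-PAGE and blotted with anti-DXS 1:500 overnight at 4°C.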

[2] = system: MEP pathway intermediates in N. benthamiana leaves; type: in vivo, Nicotiana benthamiana; details: leaves infiltrated with SlDXS1, FSM 200 μM or NF 40 μM, 5 dpi; for Metabolite concentration DXP: control 7.69; for Metabolite concentration MEP: control 351.35; for Metabolite concentration MEcPP: control 671.68
SlDXS1 [3] = target: T1, SlDXS1 (Solanum lycopersicum, UniProt Q9XH50); type: cell-based
T1 sequence (Q9XH50 58-719): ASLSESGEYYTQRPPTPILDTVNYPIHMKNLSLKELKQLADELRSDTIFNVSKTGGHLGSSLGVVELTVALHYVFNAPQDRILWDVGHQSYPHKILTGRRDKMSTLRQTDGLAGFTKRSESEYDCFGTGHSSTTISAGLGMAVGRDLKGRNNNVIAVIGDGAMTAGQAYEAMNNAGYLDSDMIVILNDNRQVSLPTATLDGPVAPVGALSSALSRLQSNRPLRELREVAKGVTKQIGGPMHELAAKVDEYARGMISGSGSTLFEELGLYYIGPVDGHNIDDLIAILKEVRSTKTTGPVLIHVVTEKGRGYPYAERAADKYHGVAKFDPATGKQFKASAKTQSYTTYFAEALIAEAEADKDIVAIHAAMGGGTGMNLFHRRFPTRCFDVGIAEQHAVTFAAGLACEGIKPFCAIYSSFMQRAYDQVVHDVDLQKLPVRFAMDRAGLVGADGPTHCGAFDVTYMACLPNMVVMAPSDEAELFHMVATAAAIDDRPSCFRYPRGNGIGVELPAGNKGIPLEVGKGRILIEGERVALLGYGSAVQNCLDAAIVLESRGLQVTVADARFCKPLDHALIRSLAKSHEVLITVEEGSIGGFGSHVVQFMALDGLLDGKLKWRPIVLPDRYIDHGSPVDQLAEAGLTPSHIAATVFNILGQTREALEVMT

[4] = system: E. coli EcAB4-10 cells (EcDXS activity)
EcDXS = target: T2, EcDXS (Escherichia coli, UniProt P77488); type: cell-based
T2 sequence (P77488 1-620): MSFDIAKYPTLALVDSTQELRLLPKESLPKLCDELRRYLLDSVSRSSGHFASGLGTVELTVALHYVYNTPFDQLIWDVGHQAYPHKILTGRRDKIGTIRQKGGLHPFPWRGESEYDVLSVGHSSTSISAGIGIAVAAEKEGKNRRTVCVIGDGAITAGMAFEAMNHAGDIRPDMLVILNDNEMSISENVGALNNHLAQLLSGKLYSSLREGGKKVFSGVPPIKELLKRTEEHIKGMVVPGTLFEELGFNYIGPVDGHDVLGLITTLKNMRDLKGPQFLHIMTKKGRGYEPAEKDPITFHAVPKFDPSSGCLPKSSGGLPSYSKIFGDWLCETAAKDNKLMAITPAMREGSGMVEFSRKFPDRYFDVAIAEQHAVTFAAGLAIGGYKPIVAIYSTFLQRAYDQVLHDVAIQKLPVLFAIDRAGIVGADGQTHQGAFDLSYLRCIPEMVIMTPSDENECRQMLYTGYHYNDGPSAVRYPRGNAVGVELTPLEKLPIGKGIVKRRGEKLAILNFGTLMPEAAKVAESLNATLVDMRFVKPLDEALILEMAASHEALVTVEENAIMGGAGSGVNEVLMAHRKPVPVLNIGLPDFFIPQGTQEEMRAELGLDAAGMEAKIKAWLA

SlDXS1 [5] = target: T1, SlDXS1; assay: Isothermal titration calorimetry; type: binding

Row | SMILES | number of fluorescent spots (SlDXS1-GFP aggregates) per chloroplast (SlDXS1-GFP) | size of the fluorescent spots (SlDXS1-GFP aggregates) (SlDXS1-GFP; NF 40 μM) | leaf phenotype (N. benthamiana leaves) | dimer-to-monomer ratio of SlDXS1 (SlDXS1 [1]) | Metabolite concentration DXP [2] [pg/mg dry weight] | Metabolite concentration MEP [2] [pg/mg dry weight] | Metabolite concentration MEcPP [2] [pg/mg dry weight] | proportion of SlDXS1 dimers (SlDXS1 [3]) | ratio of insoluble (aggregated) to soluble SlDXS1 protein (SlDXS1 [3]) | cell growth (OD600) [4] | intracellular DXP levels [4] | intracellular IPP/DMAPP levels [4] | proportion of EcDXS dimers (EcDXS) | ratio of insoluble (aggregated) to soluble EcDXS protein (EcDXS) | Kd (SlDXS1 [5]) [µM]
1 | CNc1cnn(-c2cccc(C(F)(F)F)c2)c(=O)c1Cl [NF, norflurazon] | lower amounts | larger | bleaching phenotype | decreased | 5.73 | 175.33 | 405.61 |  |  |  |  |  |  |  | 
2 | C[C@@](O)(CCO)CC(=O)O [MVA, mevalonic acid] |  |  |  |  |  |  |  | proportion of dimers decreased | higher ratio of insoluble (aggregated) to soluble | did not show any growth impairment | much lower | markedly increased | proportion of dimers decreased | higher ratio of insoluble (aggregated) to soluble | 
3 | Cc1ncc(C[n+]2csc(CCO[P@](=O)(O)OP(=O)(O)O)c2C)c(N)n1 [TPP, thiamine diphosphate] |  |  |  |  |  |  |  |  |  |  |  |  |  |  | 4.2 ± 0.7
4 | O=CN(O)CCCP(=O)(O)O [FSM, fosmidomycin] | higher amounts |  | bleaching phenotype | increased | 641.99 | 7.67 | 31.03 |  |  |  |  |  |  |  | 
